The values below come from ChEMBL document CHEMBL3272196, “Synthesis and biological action of two glucocorticoid alkylating agents” (J Med Chem, 1977).

Calls of active or inactive are those of the source. The rule behind the calls is not given here.

Data set [1] concerns the target T1, Glucocorticoid receptor (Mus musculus, UniProt P06537).
T1 sequence (P06537 whole entry): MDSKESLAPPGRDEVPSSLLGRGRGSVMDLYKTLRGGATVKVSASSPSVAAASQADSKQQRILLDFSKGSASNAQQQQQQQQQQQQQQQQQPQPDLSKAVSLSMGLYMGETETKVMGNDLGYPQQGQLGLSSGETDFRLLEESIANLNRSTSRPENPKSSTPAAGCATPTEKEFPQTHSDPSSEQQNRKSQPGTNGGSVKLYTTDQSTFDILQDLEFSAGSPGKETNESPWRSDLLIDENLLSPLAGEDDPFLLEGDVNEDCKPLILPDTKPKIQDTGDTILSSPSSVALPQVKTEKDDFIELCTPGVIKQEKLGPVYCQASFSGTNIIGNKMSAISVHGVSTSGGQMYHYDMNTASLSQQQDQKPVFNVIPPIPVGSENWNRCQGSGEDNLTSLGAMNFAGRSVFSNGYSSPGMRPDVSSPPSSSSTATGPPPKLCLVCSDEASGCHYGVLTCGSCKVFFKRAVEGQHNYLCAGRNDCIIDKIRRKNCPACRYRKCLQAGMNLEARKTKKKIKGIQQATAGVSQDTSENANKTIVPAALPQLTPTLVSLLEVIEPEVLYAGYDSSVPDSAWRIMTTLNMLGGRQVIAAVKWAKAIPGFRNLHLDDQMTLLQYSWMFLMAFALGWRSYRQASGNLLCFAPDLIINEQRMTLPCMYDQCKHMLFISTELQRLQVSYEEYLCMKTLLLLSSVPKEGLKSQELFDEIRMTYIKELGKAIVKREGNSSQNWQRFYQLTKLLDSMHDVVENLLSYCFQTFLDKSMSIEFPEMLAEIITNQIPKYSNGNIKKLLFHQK
Briefly: (§1) Displacement of 1 x 10^-8 M of [1,2,3-3H]-triamcinolone acetonide from glucocorticoid receptor in soluble fraction of mouse L929 cells after 20 hrs. Type of data set: cell-based.

Data set [2] can be described thus: Alkylating activity of the compound assessed as alkylation of 4-(p-nitrobenzyl)pyridine after 20 mins by colorimetric analysis. The data set is classed as physicochemical. In a few lines: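 Test agent at 10⁻⁴ M in 1% Me₂SO in water; 3 mL aliquots heated 20 min in boiling water bath with 4-(p-nitrobenzyl)pyridine in acetate buffer pH 4.0. Purple adduct developed with 5.0 N NaOH, extracted into ethyl acetate, A540 read exactly 6 min after base. Value read off mechlorethamine standard curve, expressed relative to mechlorethamine.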

The subject of data set [3] is L929. Briefly: Growth inhibition of mouse L929 cells after 6 days. The data set is classed as functional, cell-based. In a few lines: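 L929 mouse fibroblasts in monolayer in Joklik medium, steroids added in DMSO (0.1% of medium volume) early in growth. Cells harvested and counted 6 days later. Mean of three replicate cultures, expressed as percent of vehicle-control growth.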

Data set [4] deals with L929. Briefly: Growth inhibition of mouse L929 cells at 3 x 10^-7 M preincubated for 48 hrs followed by compound washout. The data set is classed as functional, cell-based. Summed up:
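L929 monolayers (15 mL) dosed day 1, 18 h after seeding, at 3×10⁻⁷ M final, vehicle DMSO. Day 3 medium changed, half switched to steroid-free medium. Medium renewed every other day, cells per bottle counted. Mean and standard error of three replicate cultures.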

For data set [5], the target named is T2, Glucocorticoid receptor (Mus musculus) (UniProt P06537).
T2 sequence (whole entry): T1 sequence (P06537 whole entry)
Described as §1. The data set is classed as cell-based.

The nature of data set [6]: Alkylating activity of the compound assessed as alkylation of 4-(p-nitrobenzyl)pyridine at 10^-4 M after 20 mins by colorimetric analysis. The data set is classed as physicochemical. The following applies: 100 µM.
The target in data set [7] is T1, Glucocorticoid receptor. Briefly: Displacement of 2 x 10^-8 M of [1,2,3-3H]-triamcinolone acetonide from glucocorticoid receptor in soluble fraction of mouse L929 cells after 20 hrs. The data set is classed as cell-based. The note with it: read-out: Kd(app).
Data set [8] can be described thus: Alkylating activity of the compound assessed as alkylation of 4-(p-nitrobenzyl)pyridine at 10^-4 M after 20 mins by colorimetric analysis relative to mechlorethamine. Type of data set: physicochemical. The note with it: 100 µM.
The target in data set [9] is T2, Glucocorticoid receptor (Mus musculus). Briefly: Displacement of [1,2,3-3H]-triamcinolone acetonide from glucocorticoid receptor in soluble fraction of mouse L929 cells at 10^-6 M preincubated for 4 hrs followed by [3H]-triamcinolone acetonide addition measured after 18 hrs by double reciprocal plot analysis. The data set is classed as cell-based. Summed up: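 L929 100 000g supernatant preincubated 4 h on ice with vehicle, 10⁻⁶ M agent or 10⁻⁷ M cortisol. Varied [3H]triamcinolone acetonide then added, incubation continued 18 h. Bound counted after Sephadex G-25 separation; nonspecific (3×10⁻⁵ M dexamethasone) subtracted. Specific binding plotted against free ligand and in double-reciprocal form.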

For data set [10], the target named is T3, Estrogen receptor (Rattus norvegicus, UniProt P06211).
T3 sequence (P06211 whole entry): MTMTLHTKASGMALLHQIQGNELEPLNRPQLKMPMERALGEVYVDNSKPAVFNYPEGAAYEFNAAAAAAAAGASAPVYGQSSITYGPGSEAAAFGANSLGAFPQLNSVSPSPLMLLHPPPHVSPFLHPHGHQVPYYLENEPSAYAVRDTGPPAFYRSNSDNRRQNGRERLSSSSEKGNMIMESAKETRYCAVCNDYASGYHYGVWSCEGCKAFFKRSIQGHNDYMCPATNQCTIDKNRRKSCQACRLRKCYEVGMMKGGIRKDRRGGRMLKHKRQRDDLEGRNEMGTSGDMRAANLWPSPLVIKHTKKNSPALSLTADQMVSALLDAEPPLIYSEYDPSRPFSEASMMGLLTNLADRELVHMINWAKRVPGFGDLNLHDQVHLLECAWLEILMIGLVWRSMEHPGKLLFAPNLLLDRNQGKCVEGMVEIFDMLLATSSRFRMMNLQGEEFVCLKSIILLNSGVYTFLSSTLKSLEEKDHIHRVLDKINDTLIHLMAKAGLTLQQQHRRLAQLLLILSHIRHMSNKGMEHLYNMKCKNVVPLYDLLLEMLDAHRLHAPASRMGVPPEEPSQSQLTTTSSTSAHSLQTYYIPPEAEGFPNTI
Briefly: Displacement of radiolabeled estradiol from estradiol receptor in rat uterine cytosol. Also noted: species or system Uterus.

The molecule `C[C@]12CCC(=O)C=C1CC[C@@H]1[C@@H]2[C@@H](O)C[C@@]2(C)[C@H]1CC[C@]2(O)C(=O)COC(=O)CCC(=O)O` [HYDROCORTISONE HEMISUCCINATE ANHYDROUS] yielded a Kd in [1] of 190 nM.
Regarding `C[C@]12CCC(=O)C=C1CC[C@@H]1[C@@H]2[C@@H](O)C[C@@]2(C)[C@H]1CC[C@]2(O)C(=O)CO` [HYDROCORTISONE], in data set [2], the Activity result is “Not Active”. Besides, in data set [3], the “growth inhibition (GI)” value was “Active”.
With `CC1(C)O[C@@H]2C[C@H]3[C@@H]4CCC5=CC(=O)C=C[C@]5(C)[C@@]4(F)[C@@H](O)C[C@]3(C)[C@]2(C(=O)CO)O1` [TRIAMCINOLONE ACETONIDE], the Activity entry in [2] is listed as “Not Active”. In addition, in data set [3], the “growth inhibition (GI)” value is “Active”. In addition, the “growth inhibition (GI)” value in [4] was “inactive”.
Consider `C[C@]1(c2ccccc2)O[C@@H]2C[C@H]3[C@@H]4CCC5=CC(=O)C=C[C@]5(C)[C@@]4(F)[C@@H](O)C[C@]3(C)[C@]2(C(=O)CO)O1`, for which, in data set [5], the inhibition entry was “Active”.
Take `CC1(C)O[C@@H]2C[C@H]3[C@@H]4CCC5=CC(=O)C=C[C@]5(C)[C@@]4(F)[C@@H](O)C[C@]3(C)[C@]2(C(=O)COC(=O)N(CCCl)CCCl)O1`: the Activity entry in data set [6] is reported as “Active”; in data set [8] it was 20%. Moreover, the Kd in data set [7] turned out to be 7.5 nM. The “growth inhibition (GI)” value in data set [3] is “Active”. The “growth inhibition (GI)” value in data set [4] was “inactive”.
Consider `C[C@]12CCC(=O)C=C1CC[C@@H]1[C@@H]2[C@@H](O)C[C@@]2(C)[C@H]1CC[C@]2(O)C(=O)COP(=O)(O)O`, for which the inhibition result in data set [5] is “inactive”.
Turning to `C[C@]12CCC(=O)C=C1CC[C@@H]1[C@@H]2[C@@H](O)C[C@@]2(C)[C@H]1CC[C@]2(O)C(=O)COC(=O)N(CCCl)CCCl`, the figures for the Activity result in [6] and in data set [8] were “Active” and 20%, respectively. The Kd in [7] came out at 430 nM. For the same molecule, in [3], the “growth inhibition (GI)” value is “Active”. Also, the inhibition result in data set [9] is “inactive”.
The molecule `C[C@]12CC[C@@H]3c4ccc(OC(=O)Cc5ccc(N(CCCl)CCCl)cc5)cc4CC[C@H]3[C@@H]1CC[C@@H]2OC(=O)Cc1ccc(N(CCCl)CCCl)cc1` [ESTRADIOL MUSTARD] came in with a Kd in data set [10] of 3000 nM.
